In ChEMBL document CHEMBL4330106, “A new class of pentapeptide KISS1 receptor agonists with hypothalamic-pituitary-gonadal axis activation” (Bioorg Med Chem Lett, 2019):

How the values were obtained:
[1] = molecular target: KiSS-1 receptor (Homo sapiens, UniProt Q969F8); assay: Agonist activity at human KISS1R expressed in CHO cells assessed as increase in calcium mobilization measured at 2 secs interval for 2 mins by fluo-4 NW dye based FLIPR assay; type: functional, cell-based
How it was run: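 Ligand-induced Ca2+ rise in CHO cells expressing human KISS1R, read on a fluorometric imaging plate reader (FLIPR); agonist potency reported as EC50 (nM).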

[2] = Stability in Sprague-Dawley rat serum assessed as parent compound remaining at 10 ug/ml measured immediately by LC-MS/MS analysis; type: ADME, cell-free; settings: read-out: Stability
How it was run: (§1)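 10 µL of 10 μg/mL aqueous peptide stock added to 990 μL pre-warmed SD rat serum (final 0.1 μg/mL), 37 °C. Aliquots taken at 0, 5, 15, 30, 60, 120 min. Quenched with formic acid/methanol and acetonitrile, centrifuged, internal standard added, quantified by LC/MS/MS. Result is percent remaining; n = 2.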

[3] = Stability in Sprague-Dawley rat serum assessed as parent compound remaining at 10 ug/ml measured after 5 mins by LC-MS/MS analysis; type: ADME, cell-free; settings: read-out: Stability; how it was run: as §1
[4] = Stability in Sprague-Dawley rat serum assessed as parent compound remaining at 10 ug/ml measured after 15 mins by LC-MS/MS analysis; type: ADME, cell-free; settings: read-out: Stability; how it was run: as §1
[5] = Stability in Sprague-Dawley rat serum assessed as parent compound remaining at 10 ug/ml measured after 30 mins by LC-MS/MS analysis; type: ADME, cell-free; settings: read-out: Stability; how it was run: as §1
[6] = Stability in Sprague-Dawley rat serum assessed as parent compound remaining at 10 ug/ml measured after 60 mins by LC-MS/MS analysis; type: ADME, cell-free; settings: read-out: Stability; how it was run: as §1
[7] = Stability in Sprague-Dawley rat serum assessed as parent compound remaining at 10 ug/ml measured after 120 mins by LC-MS/MS analysis; type: ADME, cell-free; settings: read-out: Stability; how it was run: as §1
[8] = Half life in Sprague-Dawley rat serum at 10 ug/ml by LC-MS/MS analysis; type: ADME, cell-free; how it was run: as §1

KiSS-1 receptor, sequence (Q969F8 whole entry): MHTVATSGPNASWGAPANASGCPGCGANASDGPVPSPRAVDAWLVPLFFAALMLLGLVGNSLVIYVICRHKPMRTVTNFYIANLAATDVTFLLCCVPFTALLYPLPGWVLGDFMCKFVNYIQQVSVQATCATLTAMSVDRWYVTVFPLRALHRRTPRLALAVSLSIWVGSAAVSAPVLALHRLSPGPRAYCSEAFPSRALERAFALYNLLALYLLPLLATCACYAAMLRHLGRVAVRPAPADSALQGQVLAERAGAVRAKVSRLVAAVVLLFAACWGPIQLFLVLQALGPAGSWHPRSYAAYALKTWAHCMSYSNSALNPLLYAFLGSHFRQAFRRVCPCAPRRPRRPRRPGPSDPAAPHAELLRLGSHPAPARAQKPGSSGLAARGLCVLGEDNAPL

EC50 [1]: 0.087 nM | remaining at 0 min, 10 ug/ml [2]: 100% | remaining at 5 min, 10 ug/ml [3]: 1.5% | remaining at 0.25 h, 10 ug/ml [4]: < 0.5% | remaining at 0.5 h, 10 ug/ml [5]: < 0.5% | remaining at 1 h, 10 ug/ml [6]: < 0.5% | remaining at 2 h, 10 ug/ml [7]: < 0.5% | half-life at 10 ug/ml [8]: < 5 min
Compound: CC(C)C[C@H](NC(=O)CNC(=O)[C@H](Cc1ccccc1)NC(=O)[C@H](CO)NC(=O)[C@H](CC(N)=O)NC(=O)[C@H](Cc1c[nH]c2ccccc12)NC(=O)[C@H](CC(N)=O)NC(=O)[C@@H](N)Cc1ccc(O)cc1)C(=O)N[C@@H](CCCNC(=N)N)C(=O)N[C@@H](Cc1ccccc1)C(N)=O [KISSPEPTIN-10]
